From PubChem
GalR3 antag – GalR3 antagonists in HEK293 cells, primary screen, cell-based, fluorescence readout; HEK293 GalR3-CNG cAMP membrane potential fluorescence; galR3 body fused to GalR1 C-terminus; inhibition, % at 3 µM; 360,000 compounds, 0.44% hits;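 active means inhibition above the screen-wide average plus 3 SD, cut at about 13% in these data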;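 further: forskolin and galanin both at EC90 stimulate the cells; cAMP rise reported by CNG channel membrane potential dye signal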
Target sequence (O60755 1-299 limits assumed): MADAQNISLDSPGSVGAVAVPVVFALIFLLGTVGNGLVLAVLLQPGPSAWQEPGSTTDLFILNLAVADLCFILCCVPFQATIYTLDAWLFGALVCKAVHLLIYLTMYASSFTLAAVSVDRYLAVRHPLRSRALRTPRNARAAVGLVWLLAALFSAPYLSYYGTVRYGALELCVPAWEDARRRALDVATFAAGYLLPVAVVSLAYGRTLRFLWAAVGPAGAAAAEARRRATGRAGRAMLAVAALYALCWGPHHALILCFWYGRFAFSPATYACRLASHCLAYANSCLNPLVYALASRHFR
NR2E3 ag-1 – NR2E3 agonists in two-hybrid cells, primary screen, cell-based, luminescence, CHO-S, Gal4-NCOR/VP16-NR2E3; inhibition of corepressor binding, % at 3.98 µM; Photoreceptor-specific nuclear receptor (Homo sapiens), Q9Y5X4; luciferase; AID 602229, 2012; 360,000 compounds, 0.35% hits;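 active means inhibition above the mean of all tested compounds plus 3 SD, cut at about 70% in these data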;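 further: higher means lower luciferase signal from less NR2E3 corepressor binding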
NR2E3 ag-2 – inhibitors of NR2E3-RetCOR corepressor binding, primary screen, NR2E3 agonist project, biochemical, TR-FRET, GST-NR2E3, biotin-RetCOR; Photoreceptor-specific nuclear receptor (Homo sapiens), Q9Y5X4; 1536-well; inhibition of corepressor binding, % at 4.78 µM; 320,000 compounds, 0.12% hits; AID 2300, 2010;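 active means percent inhibition above the cutoff of mean plus 3 SD of all tested compounds, set per screening campaign, cut at about 20% in these data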
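Assay system: NR2E3–RetCOR corepressor complex. Quantity: 1.35 nM GST-NR2E3. Buffer or medium: pH 7.5 Tris-based buffer. Reagent: biotinylated RetCOR corepressor at 7 nM final. Schedule: 5 h at 4 °C. Detection: TR-FRET, emission read at 617 and 671 nm. Replicates: one well per compound, singlicate testing.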
Env fusion inh – inhibitors of HIV-1 Env-driven cell-cell fusion, primary screen, HeLa-JRFL effector, CEM21 target cells, luciferase. inhibition, % at 12.3 µM. 360,000 compounds, 1.1% hits. AID 651610, 2012;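 active means mean replicate inhibition score of at least 50 and every replicate individually at or above 50; inconclusive means only one of the two criteria met; inactive means mean below 50 and not all replicates reaching 50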
GAA850 FXN act – FXN promoter activators, primary screen, cell-based, luciferase luminescence, HEK293 lucGAA850. AID 540364, 2011. HEK293 lucGAA850 FXN promoter luciferase reporter, 24 h; percent of 10 µM SAHA response. activation, % at 6 µM. 360,000 compounds, 0.56% hits;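 active means activation above the average of all compounds screened plus 3 SD, cutoff fixed separately per campaign, cut at about 7.5% in these data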
V-ATPase pH – regulators of yeast V-ATPase proton pumping, primary screen, pHLuorin cytosolic pH fluorescence | S. cerevisiae | response, % at 10 µM | 350,000 compounds, 0.37% hits | AID 504577, 2011; in the data active means response mostly above about 7.3%, no sharp cut-off; inactive means mostly below about 5.4%; further: actives read high
GAA30 FXN cntr – GAA30 FXN promoter activators, confirmation, counter-screen for GAA850 frataxin promoter activator project, cell-based, luminescence, HEK293, lucGAA30, triplicate | shares compounds with GAA850 FXN act | HEK293 lucGAA30 FXN promoter luciferase, 24 h; DMSO = 0%, 5 µM ipriflavone = 100% | activation, % at 6 µM | 1,900 compounds, 66% hits | AID 588350, 2011;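 active means mean activation above the mean of solvent-only control wells plus 3 SD, cut at about 22% in these data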;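 further: counterscreen of GAA850 promoter hits where activity marks nonselective or luminescence artifacts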
GAA850 confirm – FXN GAA850 promoter activators in reporter cells, confirmation, cell-based, luminescence, HEK293 lucGAA850, triplicate. 1,900 compounds, 86% hits. HEK293 lucGAA850 FXN promoter luciferase reporter, 24 h; 100% = activation by SAHA. shares compounds with GAA850 FXN act. AID 588351, 2011. activation, % at 6 µM;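 active means mean activation above a set limit taken from the primary screen, cut at about 8% in these data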
Hits are given with their value; n = inactive; u = inconclusive; x = no result given; ! = repeats disagree. In the library only some 2.2% were active in any assay of this set; here they are far more common.

SMILES | GalR3 antag | NR2E3 ag-1 | NR2E3 ag-2 | Env fusion inh | GAA850 FXN act | V-ATPase pH | GAA30 FXN cntr | GAA850 confirm
Cc1cccc(-n2ncc3c(N(CCO)CCO)ncnc32)c1 | n | n | n | n | n | n | x | x
CCCN1[C@@H]2c3ccc(-c4cncnc4)c(=O)n3C[C@@H]2[C@@H](CO)[C@@H]1C(=O)OC | x | x | x | n | x | x | x | x
O=C(c1cc(=O)[nH]c2ccccc12)N1CCN(c2ccccc2)CC1 | n | n | n | n | n | n | x | x
O=C(c1ccc(C23CC4CC(CC(C4)C2)C3)o1)N1CCOCC1 | n | n | n | x | 9.7 | n | 34 | 22
Cc1ccc2[nH]c3c(N4CCN(Cc5ccc6c(c5)OCO6)CC4)ncnc3c2c1 | n | x | x | n | x | x | x | x
CCCCNc1ccc(C(F)(F)F)cc1S(=O)(=O)NCCc1ccc(F)cc1 | n | n | x | 72 | 12 | n | 33 | 17
CN(C)c1ccc(/C=C/c2cccc[n+]2[O-])cc1 | n | n | n | n | n | n | x | x
CC(C)c1cc(C(=O)Nc2cc(Br)ccc2O)no1 | n | n | n | x | 9.9 | n | 97 | 33
COc1cc2[nH]c(C(=O)Nc3ccc4c(c3)OCCO4)cc2c(OC)c1OC | n | n | n | n | n | n | x | x
COc1ccc(C(=O)CSC#N)cc1OC | n | n | n | n | 12 | n | n | 32
COc1ccc(S(=O)(=O)N(C)C[C@@H]2OCCCC[C@@H](C)Oc3ccc(NS(=O)(=O)c4cccs4)cc3C(=O)N([C@H](C)CO)C[C@H]2C)cc1 | x | x | x | n | x | x | x | x
CCn1c2ccccc2c2cc(NC(=O)CSc3nnc(-c4ccccc4OC)n3N)ccc21 | n | n | n | 133.4 | 8.4 | x | n | n
Cc1ccc(Cn2c(SCC(=O)NCc3ccco3)nc3ccsc3c2=O)cc1 | n | n | n | 70.7 | 8.8 | n | 30.6 | 17.4
COc1cc(/C=C(\C#N)c2nc3ccccc3[nH]2)ccc1OC(=O)c1ccco1 | n | n | n | n | 7.8 | n | 119.4 | 35.5
COC(=O)[C@]1(C)N[C@H](CN(C)C(=O)Nc2ccc(Cl)cc2)[C@@H]2C(=O)N(Cc3ccccc3)C(=O)[C@@H]21 | n | n | x | 79 | 18 | n | 24 | 13
C=CCNC(=O)CSc1nnc(-c2ccccc2Cl)n1-c1c(C)n(C)n(-c2ccccc2)c1=O | x | n | n | x | n | n | x | x
C[C@@H]1CN([C@H](C)CO)C(=O)c2cc(NC(=O)Nc3ccc4c(c3)OCO4)ccc2O[C@@H](C)CCCCO[C@H]1CN(C)Cc1ccc(C(F)(F)F)cc1 | x | x | x | n | x | x | x | x
CCCCN1C(=O)/C(=C/C=C2/CC(C)(C)CN2C)SC1=S | n | n | n | x | 8.6 | n | 95.3 | 32.7
CC1(C)CC(=O)c2c(O)cc(OCc3ccc(Br)cc3)cc2O1 | n | n | n | x | 9.4 | n | 99 | 36
COc1ccc(NC(=O)c2ccc(CNS(=O)(=O)c3cccc(OC)c3)cc2)cc1 | n | n | n | x | n | n | x | x
CC(C)NC(=O)N(C)C[C@H]1Oc2cc(C#CCN(C)C)ccc2S(=O)(=O)N([C@@H](C)CO)C[C@@H]1C | x | x | x | n | x | x | x | x
COc1ccccc1CNc1nc(NCc2ccc(C(C)C)cc2)c2sccc2n1 | n | n | x | n | n | x | x | x
